Measurements published in ChEMBL document CHEMBL3244396, “Synthesis and antileukemic activity of 5-substituted 2,3-dihydro-6,7-bis(hydroxymethyl)-1H-pyrrolizine diesters” (J Med Chem, 1977).

Legend:
[1] = Cytotoxicity against human 9KB cells treated as ethanol solution; assay type: functional; conditions: read-out: ED50 (the source's name)
Procedure, shortened: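 Compound applied as an ethanol solution; activity read out as ED50 under the general screening protocol.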

L1210 = assay: Antileukemic activity against mouse L1210 cells allografted in female BDF1 mouse assessed as host mean survival time at 50 mg/kg, ip administered daily for 9 days as Klucel suspension starting 24 hrs after tumor inoculation relative to control; assay type: functional; conditions: route intraperitoneal
Procedure, shortened: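 L1210 leukemia given as an ascitic fluid cell inoculum, ip, to mice of the strain and sex in each line. Test material was given ip for nine daily doses starting 24 h after inoculation, in a Klucel (hydroxypropylcellulose) suspension. Read-out is mean survival time as %T/C versus controls, with >125 taken as significant.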

Mus musculus [2] = assay: Toxicity in male CDF1 mouse allografted with mouse P388 cells assessed as animal survival at 12.5 mg/kg, ip administered daily for 9 days as Klucel suspension starting 24 hrs after tumor inoculation; assay type: organism-based; set-up: dose 12.5 mg/kg, route intraperitoneal; conditions: in vivo
Procedure, shortened: (§1)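 P-388 leukemia ascitic fluid inoculated ip. Compound given ip as a suspension in Klucel (hydroxypropylcellulose), once daily for nine doses beginning 24 h post-inoculation. Acute toxicity assessed as toxicity-day survivors per group. Survival was followed up to 30 days, with 30-day survival counted as "cure". Follows NCI screening protocols.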

Mus musculus [3] = assay: Toxicity in female BDF1 mouse allografted with mouse P388 cells assessed as animal survival at 12.5 mg/kg, ip administered daily for 9 days as Klucel suspension starting 24 hrs after tumor inoculation; assay type: organism-based; set-up: dose 12.5 mg/kg, route intraperitoneal; conditions: in vivo; procedure, shortened: as §1
P388 [4] = assay: Antitumor activity against mouse P388 cells allografted in male CDF1 mouse assessed as disease cures by measuring 30-days host survival at 50 mg/kg, ip administered daily for 9 days as Klucel suspension starting 24 hrs after tumor inoculation relative to control; assay type: functional; conditions: route intraperitoneal
Procedure, shortened: (§2)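 P388 leukemia given as an ascitic fluid cell inoculum, ip, to mice of the strain and sex in each line. Nine daily ip doses were given in a Klucel (hydroxypropylcellulose) suspension, starting 24 h after inoculation. Read-out is median survival time as %T/C, with >125 taken as significant; a "cure" means 30-day survival.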

P388 [5] = assay: Antitumor activity against mouse P388 cells allografted in male CDF1 mouse assessed as disease cures by measuring 30-days host survival at 12.5 mg/kg, ip administered daily for 9 days as Klucel suspension starting 24 hrs after tumor inoculation relative to control; assay type: functional; conditions: route intraperitoneal; procedure, shortened: as §2
P388 [6] = assay: Antitumor activity against mouse P388 cells allografted in male CDF1 mouse assessed as change in body weight at 25 mg/kg, ip administered daily for 9 days as Klucel suspension starting 24 hrs after tumor inoculation; assay type: functional; conditions: route intraperitoneal
Procedure, shortened: (§3)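 Ascitic fluid carrying P388 cells was inoculated ip. Compound was given ip in nine daily doses, starting 24 h after inoculation, in Klucel (hydroxypropylcellulose) suspension or in saline with Tween-80. Body-weight difference (treated minus control) was recorded on day 5. Survival was scored as %T/C of median survival time, and 30-day survival counted as cure.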

P388 [7] = assay: Antitumor activity against mouse P388 cells allografted in female CDF1 mouse assessed as change in body weight at 100 mg/kg, ip administered daily for 9 days as Klucel suspension starting 24 hrs after tumor inoculation; assay type: functional; conditions: route intraperitoneal; procedure, shortened: as §3
P388 [8] = assay: Antitumor activity against mouse P388 cells allografted in female BDF1 mouse assessed as change in body weight at 25 mg/kg, ip administered daily for 9 days as Klucel suspension starting 24 hrs after tumor inoculation; assay type: functional; conditions: route intraperitoneal; procedure, shortened: as §3
P388 [9] = assay: Antitumor activity against mouse P388 cells allografted in female BDF1 mouse assessed as change in body weight at 12.5 mg/kg, ip administered daily for 9 days as Klucel suspension starting 24 hrs after tumor inoculation; assay type: functional; conditions: route intraperitoneal; procedure, shortened: as §3
P388 [10] = assay: Antitumor activity against mouse P388 cells allografted in female BDF1 mouse assessed as change in body weight at 6.25 mg/kg, ip administered daily for 9 days as Klucel suspension starting 24 hrs after tumor inoculation; assay type: functional; conditions: route intraperitoneal; procedure, shortened: as §3

In the case of `CC(=O)OCc1c(COC(C)=O)c(-c2ccccc2)n2c1CCC2`, the EC50 [1] is reported as over 100 µg/mL, the T/C (L1210) is reported as 114% and the Activity (Mus musculus [2]) is reported as “Non-toxic”. The Activity (Mus musculus [3]) was “Non-toxic”, the T/C (P388 [4]) was 87% and the T/C (P388 [5]) was 110%. It also gave an Activity (P388 [6]) of -1.2 g, an Activity (P388 [7]) of -2.8 g and an Activity (P388 [8]) of -2 g. For the same molecule, the Activity (P388 [9]) was -1.2 g and the Activity (P388 [10]) was -0.4 g.
